Laboratory results reported in ChEMBL document CHEMBL1629526, “4-[1-(Substituted aryl/alkyl carbonyl)-benzoimidazol-2-yl]-benzenesulfonic acids: synthesis, antimicrobial activity, QSAR studies, and antiviral evaluation” (Eur J Med Chem, 2010).

Key:
Staphylococcus aureus = assay: Antimicrobial activity against Staphylococcus aureus after 24 hrs by tube dilution method; format: functional
Bacillus subtilis = assay: Antimicrobial activity against Bacillus subtilis after 24 hrs by tube dilution method; format: functional
In short: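 Serial dilutions in double-strength nutrient broth (I.P.) with ciprofloxacin as reference, tube dilution, incubated 37 °C for 24 h. MIC is the lowest concentration that inhibited growth.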

Escherichia coli = assay: Antimicrobial activity against Escherichia coli after 24 hrs by tube dilution method; format: functional
Candida albicans = assay: Antimicrobial activity against Candida albicans after 48 hrs by tube dilution method; format: functional
Aspergillus niger = assay: Antimicrobial activity against Aspergillus niger after 7 days by tube dilution method; format: functional; details: 168 h
[1] = Cytotoxicity against cat CRFK cells assessed as cell viability by MTS assay; format: cell-based, Felis catus; details: crfk
In short: (§1)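 Uninfected cultures were run in parallel with the antiviral assays. Viability was read by colorimetric formazan MTS assay.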

Felid alphaherpesvirus 1 = assay: Antiviral activity against Feline herpesvirus 1 infected in cat CRFK cells assessed as inhibition of virus induced cytopathicity after 2 to 4 days by MTS assay; format: functional, organism-based; details: Felid alphaherpesvirus 1, CRFK
Feline coronavirus = assay: Antiviral activity against Feline coronavirus infected in cat CRFK cells assessed as inhibition of virus induced cytopathicity after 2 to 4 days by MTS assay; format: functional, organism-based; details: Alphacoronavirus 1, CRFK
[2] = Cytotoxicity against human HEL cells assessed as altered cell morphology; format: cell-based
In short: (§2)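 Uninfected cell cultures run alongside the antiviral assays, exposed to serial compound dilutions and incubated at 37 °C for 2–4 days. Toxicity was scored microscopically and reported as the minimum cytotoxic concentration (MCC), the lowest concentration causing a detectable change in normal cell morphology.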

Human alphaherpesvirus 1 [3] = assay: Antiviral activity against Herpes simplex virus 1 KOS infected in HEL cells assessed as inhibition of virus induced cytopathicity after 2 to 4 days by MTS assay; format: functional, organism-based; details: Human alphaherpesvirus 1, KOS
Human alphaherpesvirus 2 = assay: Antiviral activity against Herpes simplex virus 2 G infected in HEL cells assessed as inhibition of virus induced cytopathicity after 2 to 4 days by MTS assay; format: functional, organism-based; details: Human alphaherpesvirus 2, strain G
Vaccinia virus = assay: Antiviral activity against Vaccinia virus infected in HEL cells assessed as inhibition of virus induced cytopathicity after 2 to 4 days by MTS assay; format: functional, organism-based; details: Orthopoxvirus vaccinia
[4] = system: Vesicular stomatitis virus; assay: Antiviral activity against Vesicular stomatitis virus infected in HEL cells assessed as inhibition of virus induced cytopathicity after 2 to 4 days by MTS assay; format: functional, organism-based
Human alphaherpesvirus 1 [5] = assay: Antiviral activity against thymidine kinase deficient acyclovir-resistant Herpes simplex virus 1 KOS infected in HEL cells assessed as inhibition of virus induced cytopathicity after 2 to 4 days by MTS assay; format: functional, organism-based; details: Human alphaherpesvirus 1, KOS
HeLa = assay: Cytotoxicity against human HeLa cells assessed as cell viability by MTS assay; format: cell-based; details: hela; in short: as §1
[6] = Cytotoxicity against human HeLa cells assessed as altered cell morphology; format: cell-based; in short: as §2
[7] = system: Vesicular stomatitis virus; assay: Antiviral activity against Vesicular stomatitis virus infected in human HeLa cells assessed as inhibition of virus induced cytopathicity by visual scoring of CPE; format: functional, organism-based
[8] = system: Vesicular stomatitis virus; assay: Antiviral activity against Vesicular stomatitis virus infected in human HeLa cells assessed as inhibition of virus induced cytopathicity after 2 to 4 days by MTS assay; format: functional, organism-based
Coxsackievirus B4 [9] = assay: Antiviral activity against coxsackievirus B4 infected in human HeLa cells assessed as inhibition of virus induced cytopathicity by visual scoring of CPE; format: functional, organism-based; details: Enterovirus B
Coxsackievirus B4 [10] = assay: Antiviral activity against coxsackievirus B4 infected in human HeLa cells assessed as inhibition of virus induced cytopathicity after 2 to 4 days by MTS assay; format: functional, organism-based; details: Enterovirus B
[11] = system: Respiratory syncytial virus; assay: Antiviral activity against Respiratory syncytial virus infected in human HeLa cells assessed as inhibition of virus induced cytopathicity by visual scoring of CPE; format: functional, organism-based
[12] = system: Respiratory syncytial virus; assay: Antiviral activity against Respiratory syncytial virus infected in human HeLa cells assessed as inhibition of virus induced cytopathicity after 2 to 4 days by MTS assay; format: functional, organism-based
MDCK = assay: Cytotoxicity against MDCK cells assessed as cell viability by MTS assay; format: cell-based, Canis lupus familiaris; details: dog, mdck; in short: as §1
[13] = Cytotoxicity against MDCK cells assessed as altered cell morphology; format: cell-based, Canis lupus familiaris; details: dog; in short: as §2
Influenza A virus [14] = assay: Antiviral activity against Influenza A H1N1 virus subtype infected in MDCK cells assessed as inhibition of virus induced cytopathicity by visual scoring of CPE; format: functional, organism-based
Influenza A virus [15] = assay: Antiviral activity against Influenza A H1N1 virus subtype infected in MDCK cells assessed as inhibition of virus induced cytopathicity after 2 to 4 days by MTS assay; format: functional, organism-based
Influenza A virus [16] = assay: Antiviral activity against Influenza A H3N2 virus subtype infected in MDCK cells assessed as inhibition of virus induced cytopathicity by visual scoring of CPE; format: functional, organism-based
Influenza A virus [17] = assay: Antiviral activity against Influenza A H3N2 virus subtype infected in MDCK cells assessed as inhibition of virus induced cytopathicity after 2 to 4 days by MTS assay; format: functional, organism-based
Influenza B virus [18] = assay: Antiviral activity against Influenza B virus infected in MDCK cells assessed as inhibition of virus induced cytopathicity by visual scoring of CPE; format: functional, organism-based
Influenza B virus [19] = assay: Antiviral activity against Influenza B virus infected in MDCK cells assessed as inhibition of virus induced cytopathicity after 2 to 4 days by MTS assay; format: functional, organism-based
[20] = Cytotoxicity against african green monkey Vero cells assessed as altered cell morphology; format: cell-based; details: chlorocebus sabaeus; in short: as §2
Human respirovirus 3 = assay: Antiviral activity against parainfluenza-3 virus infected in african green monkey Vero cells assessed as inhibition of virus induced cytopathicity after 2 to 4 days by MTS assay; format: functional, organism-based; details: Human respirovirus 3, Vero
[21] = system: Mammalian orthoreovirus 1; assay: Antiviral activity against Reovirus 1 virus infected in african green monkey Vero cells assessed as inhibition of virus induced cytopathicity after 2 to 4 days by MTS assay; format: functional, organism-based; details: Mammalian orthoreovirus 1, Vero
Sindbis virus = assay: Antiviral activity against Sindbis virus infected in african green monkey Vero cells assessed as inhibition of virus induced cytopathicity after 2 to 4 days by MTS assay; format: functional, organism-based
Coxsackievirus B4 [22] = assay: Antiviral activity against Coxsackie virus B4 infected in african green monkey Vero cells assessed as inhibition of virus induced cytopathicity after 2 to 4 days by MTS assay; format: functional, organism-based; details: Enterovirus B
Punta Toro virus = assay: Antiviral activity against Punta Toro virus infected in african green monkey Vero cells assessed as inhibition of virus induced cytopathicity after 2 to 4 days by MTS assay; format: functional, organism-based

Nc1ccc(C(=O)n2c(-c3ccc(S(=O)(=O)O)cc3)nc3ccccc32)cc1
> 50 µg/mL: MBC (Bacillus subtilis) | MFC (Candida albicans) | MFC (Aspergillus niger)
12.5 µg/mL: MBC (Staphylococcus aureus)
46.8 µg/mL: CC50 (MDCK)
25 µg/mL: MBC (Escherichia coli)
20 µg/mL: MCC [13]
> 4 µg/mL: EC50 (Influenza A virus [14]) | EC50 (Influenza A virus [15]) | EC50 (Influenza A virus [16]) | EC50 (Influenza A virus [17]) | EC50 (Influenza B virus [18]) | EC50 (Influenza B virus [19])
> 100 µg/mL: CC50 [1] | EC50 (Felid alphaherpesvirus 1) | EC50 (Feline coronavirus) | MCC [2] | EC50 (Human alphaherpesvirus 1 [3]) | EC50 (Human alphaherpesvirus 2) | EC50 (Vaccinia virus) | EC50 [4] | EC50 (Human alphaherpesvirus 1 [5]) | CC50 (HeLa) | MCC [6] | EC50 [7] | EC50 [8] | EC50 (Coxsackievirus B4 [9]) | EC50 (Coxsackievirus B4 [10]) | EC50 [11] | EC50 [12] | MCC [20] | EC50 (Human respirovirus 3) | EC50 [21] | EC50 (Sindbis virus) | EC50 (Coxsackievirus B4 [22]) | EC50 (Punta Toro virus)

C=CC(=O)n1c(-c2ccc(S(=O)(=O)O)cc2)nc2ccccc21
≥ 0.8 µg/mL: MCC [13]
6.25 µg/mL: MBC (Staphylococcus aureus)
1.56 µg/mL: MBC (Escherichia coli)
> 100 µg/mL: CC50 (HeLa) | MCC [6] | EC50 [7] | EC50 [8] | EC50 (Coxsackievirus B4 [9]) | EC50 (Coxsackievirus B4 [10]) | EC50 [11] | EC50 [12] | MCC [20] | EC50 (Human respirovirus 3) | EC50 [21] | EC50 (Sindbis virus) | EC50 (Coxsackievirus B4 [22]) | EC50 (Punta Toro virus)
100 µg/mL: MCC [2]
> 50 µg/mL: MFC (Candida albicans) | MFC (Aspergillus niger)
14.1 µg/mL: CC50 (MDCK)
> 20 µg/mL: EC50 (Felid alphaherpesvirus 1) | EC50 (Feline coronavirus) | EC50 (Human alphaherpesvirus 1 [3]) | EC50 (Human alphaherpesvirus 2) | EC50 (Vaccinia virus) | EC50 [4] | EC50 (Human alphaherpesvirus 1 [5])
> 82 µg/mL: CC50 [1]
> 0.8 µg/mL: EC50 (Influenza A virus [14]) | EC50 (Influenza A virus [15]) | EC50 (Influenza A virus [16]) | EC50 (Influenza A virus [17])
12.5 µg/mL: MBC (Bacillus subtilis)
